Data taken from ChEMBL document CHEMBL4689842, “EUbOPEN Chemogenomics Library wave 1” (2021).
Values joined by “and” are separate entries in the source; they are usually repeats but may differ in a detail not shown here. Equal values may be shown once.

Test system: HEK-293T
Test: Multiplex assay against HEK293T;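 on Population Tubulin-Different-Phenotype (%): share of the cells with healthy nuclei that show this phenotype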
Type: toxicity, cell-based
Settings: human, 10 µM, compound concentration 10 uM
In short: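 Compound was added to live cells that had been stained at seeding with Hoechst33342, BioTracker Green Microtubule Cytoskeleton Dye, MitoTracker Red and Annexin V Alexa Fluor 680, and imaging followed on a CQ1 microscope at 37°C and 5% CO2. CellPathfinder machine-learning gating divided cells into Hoechst high-intensity objects or normal cells, normal cells into healthy, pyknosed or fragmented nuclei, and pyknosed cells into mitotic or apoptotic. Tubulin, mitochondrial-mass and membrane-permeability phenotypes are per cents of healthy-nucleus cells.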

Cc1sc2c(c1C)C(c1ccc(Cl)cc1)=N[C@@H](CC(=O)OC(C)(C)C)c1nnc(C)n1-2
Population Apoptotic (%) (12 h, replicate 1): 16% and 17%
Population Fragmented Nuclei (%) (12 h, replicate 1): 19% and 13%
Population Healthy Nuclei (%) (12 h, replicate 1): 65% and 71%
Population Hoechst High Intensity Objects (%) (12 h, replicate 1): 14% and 8%
Population Membrane Permeable-Phenotype (%) (12 h, replicate 1): 3%
Population Mitochondria Different-Phenotype (%) (12 h, replicate 1): 6% and 5%
Population Mitotic Cells (%) (12 h, replicate 1): 83% and 82%
Population Normal (%) (12 h, replicate 1): 85% and 91%
Population Pyknosed Nuclei (%) (12 h, replicate 1): 15%
Population Tubulin-Different-Phenotype (%) (12 h, replicate 1): 2%
Total Cell Count (12 h, replicate 1): 561 and 772
Population Apoptotic (%) (12 h, replicate 2): 6% and 3%
Population Fragmented Nuclei (%) (12 h, replicate 2): 14% and 12%
Population Healthy Nuclei (%) (12 h, replicate 2): 79%
Population Hoechst High Intensity Objects (%) (12 h, replicate 2): 3% and 4%
Population Membrane Permeable-Phenotype (%) (12 h, replicate 2): 0%
Population Mitochondria Different-Phenotype (%) (12 h, replicate 2): 10% and 11%
Population Mitotic Cells (%) (12 h, replicate 2): 93% and 96%
Population Normal (%) (12 h, replicate 2): 96% and 95%
Population Pyknosed Nuclei (%) (12 h, replicate 2): 5% and 7%
Population Tubulin-Different-Phenotype (%) (12 h, replicate 2): 0%
Total Cell Count (12 h, replicate 2): 1959 and 1675
Population Apoptotic (%) (24 h, replicate 1): 16% and 12%
Population Fragmented Nuclei (%) (24 h, replicate 1): 17% and 9%
Population Healthy Nuclei (%) (24 h, replicate 1): 70% and 80%
Population Hoechst High Intensity Objects (%) (24 h, replicate 1): 11% and 10%
Population Membrane Permeable-Phenotype (%) (24 h, replicate 1): 1%
Population Mitochondria Different-Phenotype (%) (24 h, replicate 1): 7% and 3%
Population Mitotic Cells (%) (24 h, replicate 1): 84% and 87%
Population Normal (%) (24 h, replicate 1): 88% and 89%
Population Pyknosed Nuclei (%) (24 h, replicate 1): 11% and 10%
Population Tubulin-Different-Phenotype (%) (24 h, replicate 1): 2% and 1%
Total Cell Count (24 h, replicate 1): 472 and 770
Population Apoptotic (%) (24 h, replicate 2): 5%
Population Fragmented Nuclei (%) (24 h, replicate 2): 19% and 20%
Population Healthy Nuclei (%) (24 h, replicate 2): 76% and 75%
Population Hoechst High Intensity Objects (%) (24 h, replicate 2): 5%
Population Membrane Permeable-Phenotype (%) (24 h, replicate 2): 0%
Population Mitochondria Different-Phenotype (%) (24 h, replicate 2): 5%
Population Mitotic Cells (%) (24 h, replicate 2): 94%
Population Normal (%) (24 h, replicate 2): 94%
Population Pyknosed Nuclei (%) (24 h, replicate 2): 4% and 3%
Population Tubulin-Different-Phenotype (%) (24 h, replicate 2): 0%
Total Cell Count (24 h, replicate 2): 1813 and 2044
